Source: PubChem BioAssay
These entries were drawn from the full list.
PGC1a acetyl up = raises PGC1a acetylation signal in U2OS cells; U2OS PGC1a acetylation AlphaScreen, overnight; activation, % at 15.6 µM; hit rate 0.21% among 350,000; AID 651723;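 active = every replicate reaching activation of at least 50%, whatever the mean replicate activation; inconclusive = replicates that disagree or another doubt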;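 note: hits raise the AlphaScreen acetylation signal above neutral controls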
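Incubation: overnight compound treatment, 37 °C. System: U2OS cells transduced with flag-tagged PGC1a and GCN5 acetyltransferase. Detection: AlphaScreen lysate read. Compound: single-point compound dosing.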
Hep G6PC suppr = PGC-1a acetylation activator altering hepatocyte G6PC expression | shares compounds with PGC1a acetyl up | primary mouse hepatocytes, G6PC mRNA qPCR, forskolin | G6PC suppression (normalized activity, % of positive control; higher = more suppression), % at 26 µM | 240 tested, under 10 active;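 active = dose curves showing G6PC suppression whose half-maximal dose is at most twice the top valid dose; inconclusive = flat curves with moderate negative activity, or unreliable fits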;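 note: G6PC expression relative to GAPDH housekeeping gene as delta delta Ct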
PCK1 hep suppr = PGC-1a acetylation activators affecting PCK1 expression in hepatocytes | shares compounds with PGC1a acetyl up | primary mouse hepatocytes, PCK1 mRNA qPCR, forskolin-stimulated | PCK1 expression decrease, unspecified at 26 µM | 230 tested, under 10 active;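 active = compounds lowering PCK1 expression whose fitted half-maximal concentration is at most twice the top tested dose; inconclusive = flat fit with moderate opposite-direction effect, or poor fit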;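 note: higher delta delta Ct means lower PCK1 expression so positive values indicate hits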
PGC1a hep suppr = PGC-1a acetylation activator altering hepatocyte PGC-1a expression. shares compounds with PGC1a acetyl up. primary mouse hepatocytes, PGC-1a mRNA qPCR, forskolin; top dose 26 µM. max activity (PGC-1a expression decrease), %. 240 tested, under 10 active. AID 743467;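 active = compound lowering PGC-1a expression with fitted half-maximal concentration at most twice its top tested dose; inconclusive = flat curve with moderate opposite-direction effect, or poor fit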
Hits are given with their value; . = inactive; ? = inconclusive; / = not tested or not shown.

SMILES	PGC1a acetyl up	Hep G6PC suppr	PCK1 hep suppr	PGC1a hep suppr
C[C@@H]1CN([C@@H](C)CO)C(=O)c2c(c3ccccc3n2C)-c2ccccc2CO[C@@H]1CN(C)C(=O)Nc1ccccc1C(F)(F)F	74	.	.	.
N#Cc1cccc(C(c2nnnn2C2CCCC2)N2CCCCCC2)c1 (stereo not drawn)	?	.	.	.
COc1ccc(-n2nc(C#N)c(Cl)cc2=O)cc1	.	/	/	/
CO[C@@H]1CN(C)C(=O)c2ccc(NC(C)=O)cc2OC[C@@H](C)N(C(=O)Cc2cccnc2)C[C@@H]1C	.	/	/	/
Cc1ccc(S(=O)(=O)N/N=C/c2c[nH]c3ccccc23)cc1	.	/	/	/
O=S(=O)(c1ccc(Cl)cc1)c1snnc1-c1ccccc1	.	/	/	/
Cn1cc(-c2ccc(C(=O)NCc3cccc(Cl)c3)c3occc23)cn1	59	.	.	.
Cc1ccccc1Nc1ncnc2c1cnn2-c1ccccc1	.	/	/	/
CCOC(=O)C1=C(CNCc2ccc(C)cc2)NC(=O)NC1c1cc(C)ccc1C (stereo not drawn)	.	/	/	/
OCCNc1nc(N2CCCCC2)nc2ccccc12	.	/	/	/
COCCNC(=O)CN1CCC(NC(=O)C(C)(C)C)CC1	.	/	/	/
C[C@@H]1CN([C@H](C)CO)C(=O)c2cc(NC(=O)CCCCCC(=O)Nc3ccccc3N)ccc2O[C@H]1CN(C)S(=O)(=O)c1ccc(Cl)cc1	.	/	/	/
C[C@H]1CCCCO[C@@H](CN(C)C(=O)c2ccccc2)[C@@H](C)CN([C@@H](C)CO)C(=O)c2cc(NC(=O)Nc3ccc(F)cc3)ccc2O1	.	/	/	/
CC(=O)c1cccc(-n2nnnc2SCC(=O)NNC(=O)C(C)C)c1	.	/	/	/
CC(=O)N1/C(=C/c2ccc(N(C)C)cc2)C(=O)c2ccccc21	75	/	/	/
O=C(COc1ccc(Cl)cc1)NCCCNC(=O)c1cccnc1	112	.	.	.
CC(=O)c1c(N2CCOCC2)nc(=O)n(-c2ccccc2)c1C	.	/	/	/
CC1CCCCN1C(=O)CN(C)S(=O)(=O)c1cccc2nsnc12 (stereo not drawn)	.	/	/	/
C[C@@H]1CN([C@H](C)CO)C(=O)CCCn2cc(nn2)CO[C@@H]1CN(C)C(=O)NC1CCCC1	.	/	/	/
O=C(c1ccc(F)cc1)C(CN1CCOCC1)c1ccccc1 (stereo not drawn)	.	/	/	/
C=CCNC(=S)N1CCN(CCN=CC2=C(O)CC(c3ccco3)CC2=O)CC1 (stereo not drawn)	.	/	/	/
Brc1ccc2ncnc(NCc3ccccc3)c2c1	.	/	/	/
CC(=O)N(CCC(Cc1ccccc1)c1ccc2c(c1)OCO2)Cc1ccccc1F (stereo not drawn)	.	/	/	/
CCOC(=O)N(O)c1ccc(C=Cc2ccccc2)cc1	.	/	/	/
CC1OC2CC(=O)OC2C2=C1C(=O)c1c(O)cccc1C2=O (stereo not drawn)	.	/	/	/
SMILES	PGC1a acetyl up	Hep G6PC suppr	PCK1 hep suppr	PGC1a hep suppr
Cc1ccc2[nH]cc(C(=O)CN3CCN(c4ccccc4F)CC3)c2c1	.	.	.	.
C/C=C/c1ccc2c(c1)O[C@H](CN(C)C(=O)C1CC1)[C@H](C)CN([C@@H](C)CO)S2(=O)=O	.	/	/	/
Cc1ccc(S(=O)(=O)NC(CC(C)C)C(=O)N2CCCCCCC2)cc1 (stereo not drawn)	64	.	.	.
CN1CCN(C(=O)C[C@@H]2CC[C@@H]3[C@H](COC[C@H](O)CN3CC3CCCCC3)O2)CC1	.	/	/	/
Cc1ccccc1OCC(=O)N/N=C/c1cc2ccccc2nc1Cl	59.3	/	/	/
CO[C@H]1CN(C)C(=O)c2ccc(NC(=O)C3CCOCC3)cc2OC[C@@H](C)N(C)C[C@@H]1C	.	/	/	/
O=C(NC1CCCCCCC1O)c1ccccc1 (stereo not drawn)	.	/	/	/
CCn1c(SCC(N)=O)nnc1C(C)C	.	/	/	/
C[C@H]1CN([C@@H](C)CO)C(=O)c2cccc(NC(=O)c3cnccn3)c2O[C@H]1CN(C)Cc1ccc(C(=O)Nc2ccccc2N)cc1	203	.	.	.
COc1ccc2cc3c(N)nn(C(=O)c4ccccc4Cl)c3nc2c1	.	/	/	/
O=C(Cc1ccccc1)Nc1cccc(-c2nc3ncccc3o2)c1	122	.	.	.
C[C@H]1CN([C@@H](C)CO)C(=O)CCCn2nncc2CO[C@@H]1CN(C)C(=O)c1ccc(N2CCN(C)CC2)cc1	.	/	/	/
O=C(CSc1c(Cl)cccc1Cl)NC1CCCc2ccccc21 (stereo not drawn)	.	/	/	/
COc1ccccc1-c1ccc(C2[C@@H]3CN(S(=O)(=O)c4ccc(C)cc4)C[C@H]2N3)cc1 (stereo partly drawn)	94.8	/	/	/
O=C(c1cccc(Cl)c1)N1CCN(c2ccc(N3CCOCC3)nn2)CC1	.	/	/	/
C/C(=N\NC(=O)c1cc(C)[nH]n1)c1ccc(-c2ccccc2)cc1	.	/	/	/
COCCNC(=O)C(c1ccc(F)cc1)N(Cc1ccco1)C(=O)CCC(=O)Nc1nccs1 (stereo not drawn)	.	/	/	/
Cc1ccc2oc(-c3ccc(NC(=O)c4cccnc4)cc3)nc2c1	73	.	.	.
Cc1ccc(NC2=C/C(=N\S(=O)(=O)c3cccs3)c3ccccc3C2=O)c(C)c1	.	/	/	/
COc1ccc(/C=N/Nc2nncn2N)cc1Br	.	/	/	/
C[C@@H]1CN([C@H](C)CO)C(=O)c2c(c3ccccc3n2C)-c2ccccc2CO[C@@H]1CN(C)C(=O)c1ccc(F)cc1	78	.	.	.
COc1cccc(NC(=O)c2ccccc2-c2ccccc2C(=O)O)c1	.	/	/	/
CC(=O)Nc1ccc(C(=O)OC2CCOC2=O)cc1 (stereo not drawn)	.	/	/	/
Cc1nnc(NCc2ccccc2)c2ccccc12	?	/	.	.
Cc1ccc(C(=O)c2c[nH]c(C(=O)NCc3cccnc3)c2)cc1	75	.	.	.
SMILES	PGC1a acetyl up	Hep G6PC suppr	PCK1 hep suppr	PGC1a hep suppr
O=C(CSc1nc2cc(Cl)ccc2s1)NCC1CCCO1 (stereo not drawn)	.	/	/	/
COc1cccc(C(=O)Nn2cnnc2)c1OC	.	/	/	/
O=C(NCc1cccnc1)c1ccc(NC(=O)c2ccc(Br)cc2)cc1	84	.	.	.
COc1cccc(OC)c1NC(=O)C1CCCN1C(=O)NCc1ccccc1 (stereo not drawn)	.	/	/	/
c1ccc(N2CCN(C3CC4CCC3C4)CC2)cc1 (stereo not drawn)	.	/	/	/
NC(=O)Cn1cc(C(=O)c2cccs2)c2ccccc21	?	/	.	.
Cc1ccccc1Cn1cnc2c(nnn2Cc2ccc(F)cc2)c1=O	.	/	/	/
Cn1ncc(N=Cc2ccccc2)c1C(N)=O	.	/	/	/
CC(C)C(c1nnnn1Cc1ccccc1)N(Cc1ccco1)Cc1cccs1 (stereo not drawn)	91	.	.	.
CCCCN(C)C1CCN(C(=S)Nc2cccc(OC)c2)CC1	.	/	/	/
CN(NC(=O)c1ccccc1)C1=NS(=O)(=O)c2ccccc21	.	/	/	/
CN(C)/C=N/c1nc2nccc(-c3ccccn3)n2n1	.	/	/	/
O=C(C[C@@H]1C=C[C@@H](NC(=O)Nc2ccc(F)cc2)[C@@H](CO)O1)NCCN1CCCC1	.	/	/	/
CN(C)CCOc1ccc2c(c1)C(=O)C(=Cc1ncc([N+](=O)[O-])n1C)C2	.	/	/	/
C[C@@H]1CN([C@H](C)CO)C(=O)c2c(c3ccccc3n2C)-c2ccccc2CO[C@@H]1CN(C)C(=O)[C@H](C)c1ccccc1	133	.	.	.
